# Results: PMC9817006 (Journal of psychopharmacology (Oxford, England), 2022)
# Where two headings read alike, the source gives them in different places.
# Key:
# ICR mice [1] = assay: Tail-flick test; type: in vivo
# Procedure, shortened: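 ICR mice (6/group) injected s.c. with test compound (0.001, 0.01, 0.1, 0.5 mg/kg) or saline; tail-flick latency tested at 5, 10, 15, 30, 60 and 120 min. Pre-treatment control latency 2–4 sec; 10 sec cutoff. %MPE = (test−control)/(10−control)×100.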
# ICR mice [2] = assay: Hot-plate test; type: in vivo
# Procedure, shortened: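 Hot plate at 55.0 °C, mouse confined in a 10 cm glass cylinder. Two control latencies taken ≥10 min apart; endpoint is a jump or paw lick. ICR mice (6/group) given test compound s.c. (0.001–0.5 mg/kg) or saline and tested 5–120 min post-dose. %MPE = (test−control)/(40−control)×100.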
# C57BL/6J mice [3] = assay: Tail-flick test; type: in vivo; conditions: 0.5 mg/kg s.c., 5-120 min
# Procedure, shortened: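 Tail-flick test. A control latency (2–4 sec) was measured for each mouse before dosing, with a 10 sec maximum. Mice (n=6/group) received saline or test compound 0.5 mg/kg s.c. and were tested at 5, 10, 15, 30, 60 and 120 min. %MPE = ((test−control)/(10−control)) × 100.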
# C57BL/6J mice [4] = assay: Hot-plate test; type: in vivo; conditions: 0.5 mg/kg s.c., 5-120 min
# Procedure, shortened: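 Hot plate held at 55.0 °C, with mice confined in a 10 cm glass cylinder. Two control latencies were taken at least 10 min apart. Latency was scored at a jump or at licking of the front or hind paws. Mice (n=6/group) received saline or test compound 0.5 mg/kg s.c. and were tested at 5, 10, 15, 30, 60 and 120 min. %MPE = ((test−control)/(40−control)) × 100.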
# [5] = system: C57BL/6J mice; β2 and α6 WT and KO mice; assay: Formalin test; type: in vivo
# [6] = system: C57BL/6J mice; β2 WT and KO mice; assay: Locomotor activity; type: in vivo
# Procedure, shortened: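 Saline or test compound was given s.c. 15 min before mice entered photocell cages with two banks of eight beams. Beam interruptions were counted over 30 min. β2 WT and KO mice (8/group) received 0.5 mg/kg. For repeated dosing, mice (12/group) received saline or 0.01, 0.1, 0.5 or 1 mg/kg daily for 5 days, had 2 days without injection, and were challenged on day 8.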
# [7] = system: C57BL/6J mice; β2 WT and KO mice; assay: Body temperature; type: in vivo; conditions: 0.5 mg/kg s.c.
# Procedure, shortened: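 Mixed-sex β2 WT and KO mice on a C57BL/6J background, 8/group, given saline or test compound 0.5 mg/kg s.c. Rectal temperature read by thermistor probe inserted 24 mm, just before and at set times after injection. Change from pre-treatment reading computed per mouse; room temperature 21–24°C.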
# [8] = system: C57BL/6J mice; β2 and α6 WT and KO mice; assay: Conditioned place preference; type: in vivo
# Procedure, shortened: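 Three-chamber place conditioning in β2 and α6 WT and KO mice (C57BL/6J background, 8–10/group). Day 1: 5 min confinement to the middle chamber, then 15 min free access. Test compound (0.05 mg/kg s.c.) or vehicle given over three conditioning days, sessions 4 h apart, paired chamber randomized. Day 5: drug-free 15 min test. Score = drug-paired-side time on test day minus baseline.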
# [9] = biological target: low sensitivity α4(3)β2(2) nAChR (Homo sapiens, UniProt P17787+P43681); assay: Two-electrode voltage clamp in Xenopus oocytes, LS α4β2; type: cell-based
# Procedure, shortened: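 LS α4β2 nAChR (human, cRNA in Xenopus oocytes) clamped at −60 mV, 24°C, with Ringer's (pH 7.2, 1 μM atropine) at 2 ml/min. Varying test compound concentrations applied for 12 s, then 181 s washout. Peak currents and net charge normalized to same-cell 100 μM ACh controls, then adjusted to ACh maximum determined separately; at least four oocytes.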
# rats = conditions: ref Freitas et al., 2016; cited from earlier work
# [10] = 0.001 mg/kg s.c., 5 min after injection
# [11] = 0.001 mg/kg s.c., 10 min after injection
# [12] = 0.001 mg/kg s.c., 15 min after injection
# [13] = 0.001 mg/kg s.c., 30 min after injection
# [14] = 0.001 mg/kg s.c., 60 min after injection
# [15] = 0.001 mg/kg s.c., 120 min after injection
# [16] = 0.01 mg/kg s.c., 5 min after injection
# [17] = 0.01 mg/kg s.c., 10 min after injection
# [18] = 0.01 mg/kg s.c., 15 min after injection
# [19] = 0.01 mg/kg s.c., 30 min after injection
# [20] = 0.01 mg/kg s.c., 60 min after injection
# [21] = 0.01 mg/kg s.c., 120 min after injection
# [22] = 0.1 mg/kg s.c., 5 min after injection
# [23] = 0.1 mg/kg s.c., 10 min after injection
# [24] = 0.1 mg/kg s.c., 15 min after injection
# [25] = 0.1 mg/kg s.c., 30 min after injection
# [26] = 0.1 mg/kg s.c., 60 min after injection
# [27] = 0.1 mg/kg s.c., 120 min after injection
# [28] = 0.5 mg/kg s.c., 5 min after injection
# [29] = 0.5 mg/kg s.c., 10 min after injection
# [30] = 0.5 mg/kg s.c., 15 min after injection
# [31] = 0.5 mg/kg s.c., 30 min after injection
# [32] = 0.5 mg/kg s.c., 60 min after injection
# [33] = 0.5 mg/kg s.c., 120 min after injection
# [34] = C57BL/6J mice, 0.5 mg/kg s.c., pretreatment 5, 15, 30, 60 min
# [35] = α6 WT and KO mice, 0.5 mg/kg s.c., 15 min pretreatment
# [36] = β2 WT mice, 0.5 mg/kg s.c., 15 min pretreatment
# [37] = α4(3)β2(2), normalized to the maximum ACh responses
# Chain of low sensitivity α4(3)β2(2) nAChR (P17787 26-502): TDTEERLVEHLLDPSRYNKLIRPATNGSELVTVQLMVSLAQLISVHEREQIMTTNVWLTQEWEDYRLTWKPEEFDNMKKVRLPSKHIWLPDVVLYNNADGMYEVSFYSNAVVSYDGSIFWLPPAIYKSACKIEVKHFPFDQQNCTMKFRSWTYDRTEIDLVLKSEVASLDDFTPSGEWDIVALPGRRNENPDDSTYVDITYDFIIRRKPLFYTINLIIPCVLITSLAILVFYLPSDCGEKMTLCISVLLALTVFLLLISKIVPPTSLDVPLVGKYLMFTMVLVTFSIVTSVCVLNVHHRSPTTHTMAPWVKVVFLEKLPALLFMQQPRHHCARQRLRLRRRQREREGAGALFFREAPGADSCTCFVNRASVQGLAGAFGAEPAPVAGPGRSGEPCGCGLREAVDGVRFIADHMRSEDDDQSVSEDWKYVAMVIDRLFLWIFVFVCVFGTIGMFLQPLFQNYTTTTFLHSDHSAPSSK
# Chain of low sensitivity α4(3)β2(2) nAChR (P43681 29-627 limits assumed): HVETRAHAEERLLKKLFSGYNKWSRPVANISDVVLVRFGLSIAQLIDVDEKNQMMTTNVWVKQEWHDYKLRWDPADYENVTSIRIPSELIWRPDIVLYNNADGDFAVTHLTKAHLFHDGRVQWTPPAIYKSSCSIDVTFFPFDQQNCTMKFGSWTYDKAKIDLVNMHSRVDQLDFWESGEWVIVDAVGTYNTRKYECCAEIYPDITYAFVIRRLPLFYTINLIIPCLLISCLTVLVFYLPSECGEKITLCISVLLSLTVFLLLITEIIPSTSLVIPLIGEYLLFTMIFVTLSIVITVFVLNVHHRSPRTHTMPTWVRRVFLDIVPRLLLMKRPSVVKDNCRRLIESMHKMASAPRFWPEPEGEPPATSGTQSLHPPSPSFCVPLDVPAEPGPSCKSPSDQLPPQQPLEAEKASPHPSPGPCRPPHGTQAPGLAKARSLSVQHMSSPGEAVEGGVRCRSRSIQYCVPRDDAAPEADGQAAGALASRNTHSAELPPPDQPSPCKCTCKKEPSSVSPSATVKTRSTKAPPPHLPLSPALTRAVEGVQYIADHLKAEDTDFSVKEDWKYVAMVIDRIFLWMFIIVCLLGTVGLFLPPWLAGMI
# Chain of low sensitivity α4(3)β2(2) nAChR (P43681 29-627 limits assumed): as above
compound,measurement,setting,value
"Ic1cncc(OC[C@@H]2CCN2)c1 [5IA, 5-Iodo-A-85380]","Antinociceptive response, tail-flick test",ICR mice [1]; [10],2 ± 2 % MPE
same,"Antinociceptive response, tail-flick test",ICR mice [1]; [11],3 ± 1 % MPE
same,"Antinociceptive response, tail-flick test",ICR mice [1]; [12],3 ± 2 % MPE
same,"Antinociceptive response, tail-flick test",ICR mice [1]; [13],0 ± 0 % MPE
same,"Antinociceptive response, tail-flick test",ICR mice [1]; [14],1 ± 1 % MPE
same,"Antinociceptive response, tail-flick test",ICR mice [1]; [15],4 ± 2 % MPE
same,"Antinociceptive response, tail-flick test",ICR mice [1]; [16],1 ± 1 % MPE
same,"Antinociceptive response, tail-flick test",ICR mice [1]; [17],2 ± 1 % MPE
same,"Antinociceptive response, tail-flick test",ICR mice [1]; [18],2 ± 1 % MPE
same,"Antinociceptive response, tail-flick test",ICR mice [1]; [19],2 ± 2 % MPE
same,"Antinociceptive response, tail-flick test",ICR mice [1]; [20],1 ± 1 % MPE
same,"Antinociceptive response, tail-flick test",ICR mice [1]; [21],1 ± 1 % MPE
same,"Antinociceptive response, tail-flick test",ICR mice [1]; [22],0 ± 0 % MPE
same,"Antinociceptive response, tail-flick test",ICR mice [1]; [23],3 ± 1 % MPE
same,"Antinociceptive response, tail-flick test",ICR mice [1]; [24],3 ± 1 % MPE
same,"Antinociceptive response, tail-flick test",ICR mice [1]; [25],6 ± 4 % MPE
same,"Antinociceptive response, tail-flick test",ICR mice [1]; [26],3 ± 2 % MPE
same,"Antinociceptive response, tail-flick test",ICR mice [1]; [27],5 ± 2 % MPE
same,"Antinociceptive response, tail-flick test",ICR mice [1]; [28],10 ± 4 % MPE
same,"Antinociceptive response, tail-flick test",ICR mice [1]; [29],4 ± 3 % MPE
same,"Antinociceptive response, tail-flick test",ICR mice [1]; [30],11 ± 4 % MPE
same,"Antinociceptive response, tail-flick test",ICR mice [1]; [31],7 ± 4 % MPE
same,"Antinociceptive response, tail-flick test",ICR mice [1]; [32],6 ± 3 % MPE
same,"Antinociceptive response, tail-flick test",ICR mice [1]; [33],7 ± 3 % MPE
same,"Effect on acute thermal antinociception, tail-flick test (in words)","ICR mice [1]; 0.001-0.5 mg/kg s.c., 5-120 min, Dunnett's post hoc",no significant effects of dose at any of the observed time points
same,"Antinociceptive response, hot-plate test",ICR mice [2]; [10],8 ± 3 % MPE
same,"Antinociceptive response, hot-plate test",ICR mice [2]; [11],10 ± 3 % MPE
same,"Antinociceptive response, hot-plate test",ICR mice [2]; [12],10 ± 5 % MPE
same,"Antinociceptive response, hot-plate test",ICR mice [2]; [13],4 ± 3 % MPE
same,"Antinociceptive response, hot-plate test",ICR mice [2]; [14],8 ± 5 % MPE
same,"Antinociceptive response, hot-plate test",ICR mice [2]; [15],11 ± 5 % MPE
same,"Antinociceptive response, hot-plate test",ICR mice [2]; [16],9 ± 3 % MPE
same,"Antinociceptive response, hot-plate test",ICR mice [2]; [17],7 ± 3 % MPE
same,"Antinociceptive response, hot-plate test",ICR mice [2]; [18],7 ± 3 % MPE
same,"Antinociceptive response, hot-plate test",ICR mice [2]; [19],5 ± 3 % MPE
same,"Antinociceptive response, hot-plate test",ICR mice [2]; [20],13 ± 6 % MPE
same,"Antinociceptive response, hot-plate test",ICR mice [2]; [21],5 ± 3 % MPE
same,"Antinociceptive response, hot-plate test",ICR mice [2]; [22],7 ± 2 % MPE
same,"Antinociceptive response, hot-plate test",ICR mice [2]; [23],6 ± 3 % MPE
same,"Antinociceptive response, hot-plate test",ICR mice [2]; [24],3 ± 2 % MPE
same,"Antinociceptive response, hot-plate test",ICR mice [2]; [25],0 ± 0 % MPE
same,"Antinociceptive response, hot-plate test",ICR mice [2]; [26],8 ± 4 % MPE
same,"Antinociceptive response, hot-plate test",ICR mice [2]; [27],14 ± 6 % MPE
same,"Antinociceptive response, hot-plate test",ICR mice [2]; [28],17 ± 5 % MPE
same,"Antinociceptive response, hot-plate test",ICR mice [2]; [29],11 ± 8 % MPE
same,"Antinociceptive response, hot-plate test",ICR mice [2]; [30],18 ± 9 % MPE
same,"Antinociceptive response, hot-plate test",ICR mice [2]; [31],10 ± 6 % MPE
same,"Antinociceptive response, hot-plate test",ICR mice [2]; [32],11 ± 7 % MPE
same,"Antinociceptive response, hot-plate test",ICR mice [2]; [33],11 ± 4 % MPE
same,"Effect on acute thermal antinociception, hot plate test (in words)","ICR mice [2]; 0.001-0.5 mg/kg s.c., 5-120 min",no significant effect of 5IA on acute thermal antinociception in the hot plate test
same,"Effect on acute thermal antinociception, tail-flick test (in words)",C57BL/6J mice [3],no significant effect of 5IA on acute thermal antinociception in the hot plate or tail-flick test
same,"Effect on acute thermal antinociception, hot plate test (in words)",C57BL/6J mice [4],no significant effect of 5IA on acute thermal antinociception in the hot plate or tail-flick test
same,"Paw licking, formalin test phase I, time course (in words)",[5]; [34],"significant effects of 5IA treatment at 5, 15, 30, and 60 min in phase I"
same,"Paw licking, formalin test phase II, time course (in words)",[5]; [34],significant differences observed at only 5 and 15 minutes
same,"Paw licking, formalin test, dose-response (in words)","[5]; C57BL/6J mice, 0.01, 0.1, 0.5 mg/kg s.c., 15 min pretreatment, vs vehicle",significant attenuation of paw licking responses at 0.1 and 0.5 mg/kg
same,"Paw licking, formalin test phase I (in words)",[5]; [35],completely blocked the paw licking behavior in both α6 WT and KO mice in phase I
same,"Paw licking, formalin test phase II (in words)",[5]; [35],only partially inhibited it in phase II
same,"Paw licking, formalin test phase I (in words)",[5]; [36],significantly attenuated paw licking time in phase I
same,"Paw licking, formalin test phase II (in words)",[5]; [36],partially decreased paw licking time in phase II
same,"Locomotion after repeated injection, low dose (in words)","[6]; C57BL/6J mice, 0.01 mg/kg s.c. for 5 days, vs vehicle",stimulant effects on locomotion at days 3 and 5
same,"Locomotion after repeated injection, higher doses (in words)","[6]; C57BL/6J mice, 0.5 and 1 mg/kg s.c. for 5 days, days 1 and 2, vs vehicle",depressive effects at higher doses (0.5 and 1 mg/kg)
same,Tolerance to locomotor depressant effects (in words),"[6]; C57BL/6J mice, repeated injection of higher doses",Tolerance to the depressant effects of higher doses of 5IA developed progressively after day 2
same,Attenuation of locomotion in β2 WT vs KO mice (in words),"[6]; β2 WT and KO mice, 0.5 mg/kg s.c.",this effect was only observed in β2 WT mice and not in β2 KO mice
same,"Body temperature, time course (in words)","[7]; C57BL/6J mice, vs vehicle","significant reductions in body temperature in comparison to their vehicle controls at 15-, 30- and 60-min"
same,Hypothermic effect in β2 KO vs WT mice (in words),[7]; β2 WT and KO mice,significantly abolished in β2 KO mice
same,"Conditioned place preference, dose-response (in words)","[8]; C57BL/6J mice, 0.01, 0.05, 0.1, 0.5 or 1 mg/kg s.c.","significant 5IA induced-CPP at 0.05 and 0.1 mg/kg, but not at 0.01, 0.5, and 1 mg/kg"
same,"Conditioned place preference, α6 WT vs KO (in words)","[8]; α6 WT and KO mice, 0.05 mg/kg s.c.",no significant difference in 5IA-induced CPP between α6 WT and KO mice
same,Conditioned place preference (in words),"[8]; β2 KO mice, 0.05 mg/kg s.c.",significantly abolished in β2 KO mice
same,Conditioned place preference (in words),"[8]; β2 WT mice, 0.05 mg/kg s.c.",significant CPP in comparison to their vehicle counterparts
same,Efficacy (in words),[9]; low sensitivity α4(3)β2(2),very low efficacy
same,EC50,"[9]; read-out: Net Charge EC50, α4(3)β2(2)",25 ± 14 nM
same,EC50,"[9]; read-out: Peak Currents EC50, α4(3)β2(2)",37 ± 6.3 nM
same,Net Charge Imax,[9]; [37],0.22 ± 0.04
same,Peak Currents Imax,[9]; [37],0.22 ± 0.1
same,Intracranial self-stimulation (ICSS) (in words),rats,dose-dependently produced facilitated intracranial self-stimulation (ICSS)
